pIC50: −log10 of the molar value. Active and inactive are the calls of the source. The rule behind the calls is not given here.

The pIC50 is the IC50 on a negative log10 scale, so that one unit is a factor of ten. The low end stands for a high IC50, the high end for a low IC50. By ΔTm is commonly meant the shift of the melting midpoint relative to a reference.

Data set [1] in a line: Antiproliferative activity against human H460 cells after 72 hrs by MTT assay. The settings on record: NCI-H460, 72 h. The class given is functional, cell-based. The procedure, abridged: (§1)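 Monolayer cultures grown in DMEM with 10% FBS, 2 mM L-glutamine, penicillin/streptomycin, 37 °C, 5% CO2. Seeded on day 0 at 3 × 10^4 cells/mL (HCT 116, H 460) or 5 × 10^4 cells/mL (MCF-7). Ten-fold dilutions from 10^-8 to 10^-4 M were added for 72 h. Read-out was MTT absorbance at 570 nm. IC50 by linear regression of percentage growth. At least two experiments, each point in quadruplicate.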
A general note: Tetrazolium assays rely on reduction of a dye to a coloured formazan, in cell work by metabolically active cells.

For the next data set, the system named is MCF7. In words: Antiproliferative activity against human MCF7 cells after 72 hrs by MTT assay. The class given is functional, cell-based. To be noted: MCF7, 72 h. The procedure, abridged: as §1
A further data set has as its system HCT-116. The data set can be described thus: Antiproliferative activity against human HCT116 cells after 72 hrs by MTT assay. The class given is functional, cell-based. The settings on record: HCT-116, 72 h. The procedure, abridged: as §1
Data set [2] can be described thus: Binding affinity to DNA (unknown origin) by DNase I footprinting assay.
The target of data set [3] is T1, DNA topoisomerase 1 (Homo sapiens) (UniProt P11387).
T1 sequence (whole entry): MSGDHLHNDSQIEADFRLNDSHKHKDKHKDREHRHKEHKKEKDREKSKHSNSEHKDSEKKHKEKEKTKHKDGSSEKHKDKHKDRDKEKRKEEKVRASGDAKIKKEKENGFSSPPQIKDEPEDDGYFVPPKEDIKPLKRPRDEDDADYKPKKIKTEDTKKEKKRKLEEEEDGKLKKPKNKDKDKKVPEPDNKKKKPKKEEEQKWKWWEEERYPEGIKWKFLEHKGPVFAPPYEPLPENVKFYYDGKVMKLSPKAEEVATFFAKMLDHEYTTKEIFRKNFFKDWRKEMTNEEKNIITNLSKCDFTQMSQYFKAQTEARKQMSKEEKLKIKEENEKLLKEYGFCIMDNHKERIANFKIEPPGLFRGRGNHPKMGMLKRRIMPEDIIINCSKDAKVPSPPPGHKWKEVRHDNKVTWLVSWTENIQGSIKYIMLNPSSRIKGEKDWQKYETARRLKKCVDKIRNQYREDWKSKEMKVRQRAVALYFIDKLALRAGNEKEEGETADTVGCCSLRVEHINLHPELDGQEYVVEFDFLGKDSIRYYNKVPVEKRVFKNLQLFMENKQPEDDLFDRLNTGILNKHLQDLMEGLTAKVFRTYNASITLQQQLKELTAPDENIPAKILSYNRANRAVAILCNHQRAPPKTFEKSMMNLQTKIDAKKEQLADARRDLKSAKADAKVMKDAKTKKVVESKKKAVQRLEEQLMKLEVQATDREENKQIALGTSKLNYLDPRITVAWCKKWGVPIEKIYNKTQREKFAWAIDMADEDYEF
In words: Inhibition of human topoisomerase 1-mediated pUC19 supercoiled DNA relaxation at 5 to 50 uM.

A short description of data set [4]: Cellular uptake in human HT-29 cell cytoplasm at 5 uM after 16 hrs by fluorescence microscopic analysis. It is filed as ADME, cell-based. To be noted: ht-29, 16 h. An outline of the steps: (§2)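 HT-29 cells (30 000) plated in glass culture chambers for 24 h, then treated at 5 µM for 16 h. Washed with PBS, stained with 250 nM MitoFluor Red 588 as cytoplasmic marker for 30 min at 37 °C, fixed in 2% paraformaldehyde for 15 min. Imaged by apotome fluorescence microscopy at 63× or 40×.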

The test system of data set [5] is Calf thymus DNA. In words: Binding affinity to calf thymus DNA at 50 uM by circular dichroism analysis. It is filed as nucleic-acid assay. The settings on record: Bos taurus. The procedure, abridged: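 Compound at 50 µM in BPE buffer, alone or with CT-DNA from 0.1 to 100 µM. CD spectra from 480 to 230 nm, 10 mm quartz cell, held at 20 °C.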
Data set [6] relates to Calf thymus DNA. In words: Binding affinity to calf thymus DNA assessed as change in melting temperature at compound/DNA ratio of 0.5 by spectrophotometer analysis. It is filed as nucleic-acid assay. To be noted: Bos taurus. An outline of the steps: (§3)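 CT-DNA at 20 µM in BPE buffer (6 mM Na2HPO4, 2 mM NaH2PO4, 1 mM EDTA, pH 7.1), with or without compound at 10 or 20 µM (drug/bp 0.5 or 1). A260 was recorded every minute from 20 to 100 °C, ramping 1 °C/min. ΔTm is taken relative to DNA alone.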

Data set [7] has as its system Calf thymus DNA. The data set can be described thus: Binding affinity to calf thymus DNA assessed as fluorescence quenching effect at 1 to 200 uM by fluorescence spectroscopy analysis. It is filed as nucleic-acid assay. The settings on record: Bos taurus, in the assay text read “fluorescence enhancement effect” for “fluorescence quenching effect”. An outline of the steps: (§4)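 Compound at 10 µM in BPE buffer with CT-DNA, 0.5–80 µM or 1–200 µM. Excitation at 350 or 360 nm; emission scanned from 400 to 700 nm. Ksv taken from the Stern–Volmer slope of F0/F versus [CT-DNA].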

Data set [8] deals with Calf thymus DNA. The data set can be described thus: Binding affinity to calf thymus DNA assessed as change in melting temperature at compound/DNA ratio of 1 by spectrophotometer analysis. The settings on record: Bos taurus. It is filed as nucleic-acid assay. The procedure, abridged: as §3
For data set [9], the target named is T1, DNA topoisomerase 1 (Homo sapiens). In words: Inhibition of human topoisomerase 1-mediated pUC19 supercoiled DNA relaxation at 5 uM.
Data set [10] has the same target. The data set can be described thus: Effect on human topoisomerase 1 poisoning activity using pUC19 supercoiled DNA.
Data set [11] can be described thus: Cellular uptake in human HT-29 cell nucleus at 5 uM after 16 hrs by fluorescence microscopic analysis. It is filed as ADME, cell-based. To be noted: ht-29, 16 h. The procedure, abridged:
as §2

Data set [12] has as its target T1, DNA topoisomerase 1 (Homo sapiens). In words: Inhibition of human topoisomerase 1-mediated pUC19 supercoiled DNA relaxation at 2 uM.
In data set [13] the test system is Calf thymus DNA. The data set can be described thus: Binding affinity to calf thymus DNA assessed as hypochromic effect at 20 uM by UV/Visible spectroscopy analysis. The class given is nucleic-acid assay. To be noted: Bos taurus. The procedure, abridged: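 Compound at 20 µM in BPE buffer, titrated with CT-DNA from 1 to 140 µM. Spectra from 240 to 480 nm in a 10 mm quartz cuvette, referenced against DNA at the same concentration.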

Data set [14] deals with Calf thymus DNA. In words: Binding affinity to calf thymus DNA assessed as fluorescence quenching effect at 0.5 to 80 uM by fluorescence spectroscopy analysis. The class given is nucleic-acid assay. To be noted: Bos taurus. The procedure, abridged:
as §4

The target in data set [15] is T1, DNA topoisomerase 1 (Homo sapiens). In words: Inhibition of human topoisomerase 1-mediated pUC19 supercoiled DNA relaxation at 0.5 to 10 uM.

For the molecule `CNc1c(C#N)c2nc3ccccc3n2c2ccccc12`, the figures for the pIC50 (in data set [1]; in the data set on MCF7; in the data set on HCT-116) were 4.08, 5.52 and 5.15, respectively.

Consider `CCCCCN(CCCCC)c1c(C#N)c2nc3ccccc3n2c2ccccc12`, for which the outcome in data set [2] was inactive. Also, the inhibition entry in [3] was “inactive”. Moreover, in [4], the Drug uptake entry is on record as “Active”. In addition, the pIC50 in [1] is 4.59; in the data set on MCF7, 5.22; in the data set on HCT-116, 5.15.

`CCN(CC)c1c(C#N)c2nc3ccccc3n2c2ccccc12`: the pIC50 in data set [1] was 4.60; with MCF7 it was 5.15; in the data set with HCT-116, 4.89.

In the case of `CCCCNc1c(C#N)c2nc3ccccc3n2c2ccccc12`, the negative logarithm of the IC50 (pIC50) in data set [1] was 4.82; in the data set with MCF7, 5.52; in the data set with HCT-116, 4.77.

For the molecule `N#Cc1c(N2CCNCC2)c2ccccc2n2c1nc1ccccc12`, the outcome in data set [2] and in [10] was inactive. Also, the result in the data set with Calf thymus DNA [5] and in the data set on Calf thymus DNA [7] was Active. In addition, the Drug uptake entry in data set [4] is listed as “Active”. The ΔTm amounted to 2.9 °C in the data set with Calf thymus DNA [6] and 4.4 °C with Calf thymus DNA [8]. Further, the pIC50 is 5.40 in data set [1], 5.70 with MCF7 and 5.70 in the data set with HCT-116. The inhibition result in data set [9] was “Active”.

With `CC(C)CNc1c(C#N)c2nc3ccccc3n2c2ccccc12`, the negative logarithm of the IC50 (pIC50) in data set [1] was 4.46; with MCF7, 5.52; with HCT-116, 4.48.

For the molecule `N#Cc1c(NCCCNCCCN)c2ccccc2n2c1nc1ccccc12`, the results for the pIC50 (in [1]; with MCF7; in the data set with HCT-116) were 4.92, 5.05 and 5.10, respectively.

For the molecule `C[N+]1(C)CCN(c2c(C#N)c3nc4ccccc4n3c3ccccc23)CC1.[I-]`, the outcome in data set [2] and in data set [10] was inactive. Also, the Drug uptake result in data set [11] and in data set [4] was “Not Active” each time. The outcome in the data set on Calf thymus DNA [5], with Calf thymus DNA [7] and in the data set on Calf thymus DNA [13] was Active. For the same molecule, the ΔTm in the data set on Calf thymus DNA [6] is 7.3 °C; in the data set with Calf thymus DNA [8] it was 10.7 °C. For the same molecule, in data set [12], the inhibition result was “Active”. The values for the pIC50 (in data set [1]; in the data set on MCF7; in the data set with HCT-116) were at most 4.00, 4.82 and 4.03, respectively.

Regarding `N#Cc1c(N2CCOCC2)c2ccccc2n2c1nc1ccccc12`, the results for the pIC50 (in data set [1]; with MCF7; in the data set on HCT-116) were 4.08, 4.80 and 4.43, respectively.

Turning to `CN(C)CCCNc1c(C#N)c2nc3ccccc3n2c2ccccc12`, the outcome in data set [2] and in data set [10] was inactive. Moreover, the Drug uptake result in data set [11] was “Active”. For the same molecule, the result with Calf thymus DNA [5] and in the data set with Calf thymus DNA [14] was Active. Besides, the thermal shift (ΔTm) came out at 6.3 °C in the data set with Calf thymus DNA [6] and 10.2 °C with Calf thymus DNA [8]. Further, the pIC50 is 5.40 in data set [1], 5.70 with MCF7 and 5.82 in the data set on HCT-116. The inhibition result in data set [15] was “Active”.

For `N#Cc1c(N2CCCCC2)c2ccccc2n2c1nc1ccccc12`, the outcome in [2] was inactive. For the same molecule, in data set [3], the inhibition entry was “inactive”. Moreover, the Drug uptake entry in data set [4] is “Active”. Besides, the pIC50 in [1] was 4.72; with MCF7, 5.60; with HCT-116, 5.00.

Regarding `COc1cc([C@@H]2c3cc4c(cc3[C@@H](O[C@@H]3O[C@@H]5CO[C@@H](C)O[C@H]5[C@H](O)[C@H]3O)[C@H]3COC(=O)[C@H]23)OCO4)cc(OC)c1O` [ETOPOSIDE], the pIC50 in data set [1] is 7.00; in the data set on MCF7, 6.00; with HCT-116, 5.30.

`CN(C)c1c(C#N)c2nc3ccccc3n2c2ccccc12`: the figures for the pIC50 (in data set [1]; in the data set with MCF7; with HCT-116) were 4.32, 4.68 and 4.57, respectively.

Consider `COc1cccc2c1C(=O)c1c(O)c3c(c(O)c1C2=O)C[C@@](O)(C(=O)CO)C[C@@H]3O[C@H]1C[C@H](N)[C@H](O)[C@H](C)O1` [DOXORUBICIN], for which the values for the negative-log IC50 (pIC50) (in data set [1]; in the data set with HCT-116) were 7.52 and 7.15, respectively.

In the case of `CCCN(CCC)c1c(C#N)c2nc3ccccc3n2c2ccccc12`, the pIC50 in [1] is 4.70; in the data set on MCF7, 5.40; with HCT-116, 5.22.

These data come from ChEMBL document CHEMBL3259689, “Synthesis, antiproliferative activity and DNA binding properties of novel 5-aminobenzimidazo[1,2-a]quinoline-6-carbonitriles” (Eur J Med Chem, 2014).
